Assay results: ChEMBL document CHEMBL1811907, “Chemical and biological evaluation of dipeptidyl boronic acid proteasome inhibitors for use in prodrugs and pro-soft drugs targeting solid tumors” (J Med Chem, 2011)

Key:
[1] = Cytotoxicity against human FSCLL cells after 24 hrs by MTT assay; assay type: cell-based
Outline: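 Cells seeded at 3.2 × 10⁴ per well, grown 24 h at 37 °C, 5% CO₂, then exposed to inhibitor dilutions 24 h. Inhibitor from 0.1 M ethanol stock, pre-equilibrated overnight in pH 2.0 or pH 7.6 buffer. MTT (5 mg/mL) added for 3 h; formazan dissolved overnight in acidic Triton/isopropanol; A570 read. Quadruplicates; variable-slope sigmoidal fit.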

[2] = Inhibition of chymotrypsin-like activity of 20S proteasome using suc-LLVY-AMC as substrate preincubated for 10 mins before substrate addition at pH 2.0 by fluorescence assay
Outline: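 Inhibitor from 0.1 M ethanol stock diluted into pH 2.0 buffer (0.148 M HCl, 0.052 M KCl) and equilibrated overnight at room temperature (24 h per text). 20S proteasome SDS-activated, preincubated 10 min with inhibitor; Suc-LLVY-AMC added; fluorescence (ex 360/em 460 nm) read after 30 min. Assay-well pH checked. Quadruplicates; variable-slope sigmoidal fit.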

[3] = Ratio of CC50 for human follicular small-cell lymphocytic leukemia cells to IC50 for chymotrypsin-like activity of 20S proteasome at pH 2.0
[4] = Inhibition of intracellular chymotrypsin-like activity of 20S proteasome in human HEK293 cells after 24 hrs by fluorescence plate reader; assay type: cell-based; conditions: HEK293, 24 h
Outline: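 HEK 293 ZsGreen proteasome-sensor cells (stable ZsGreen–ornithine decarboxylase degron fusion, G418 maintenance) seeded 3.2 × 10⁴ per well, grown 24 h. Then 24 h with inhibitor at 37 °C, 5% CO₂. Cells lysed in HEPES/EDTA/5% Triton buffer for 1 h; fluorescence ex 485/em 535 nm. Quadruplicates; variable-slope sigmoidal fit.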

[5] = tested on: HEK293; experiment: Ratio of IC50 for intracellular chymotrypsin-like activity of 20S proteasome in human HEK293 cells to IC50 for in vitro chymotrypsin-like activity of 20S proteasome; assay type: cell-based
[6] = Ratio of CC50 for human follicular small-cell lymphocytic leukemia cells to IC50 for intracellular chymotrypsin-like activity of 20S proteasome in human HEK293 cells
[7] = Inhibition of chymotrypsin-like activity of 20S proteasome using suc-LLVY-AMC as substrate preincubated for 10 mins before substrate addition at pH 7.6 by fluorescence assay
Outline: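 Inhibitor from 0.1 M ethanol stock diluted into pH 7.6 buffer (25 mM HEPES, 0.5 mM EDTA) and equilibrated overnight at room temperature (24 h per text). SDS-activated 20S proteasome preincubated 10 min with inhibitor before Suc-LLVY-AMC; fluorescence ex 360/em 460 nm after 30 min. Quadruplicates; variable-slope sigmoidal fit.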

[8] = species: Mus musculus; experiment: Inhibition of proteasome in mouse tumor cells relative to inhibition in blood cells; assay type: subcellular; conditions: concentration not given here
[9] = tested on: HEK293; experiment: Metabolic stability in human HEK293 cells assessed as cell lysate-mediated compound degradation at 10^-4 M after 24 hrs by LCMS analysis; assay type: ADME, cell-based; conditions: hek293, 24 h, 100 µM
[10] = Metabolic stability in human FSCLL cells assessed as cell lysate-mediated compound degradation at 10^-4 M after 24 hrs by LCMS analysis; assay type: ADME, cell-based; conditions: 100 µM
[11] = Metabolic stability in human FSCLL cells assessed as aminopeptidase-mediated compound degradation at 10^-4 M after 24 hrs by LCMS analysis; assay type: ADME, cell-based; conditions: 100 µM
Outline: (§1)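 Intact cells, 2 × 10⁶ in 900 μL medium, incubated with inhibitor at 10⁻⁴ M for 24 h, 37 °C, 5% CO₂. Aliquots taken at time points and quenched in 1 M HCl containing Trp-Tyr internal standard. Analysed by ESI LCMS on C18 reversed phase.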

[12] = tested on: HEK293; experiment: Metabolic stability in human HEK293 cells assessed as aminopeptidase-mediated compound degradation at 10^-4 M after 24 hrs by LCMS analysis; assay type: ADME, cell-based; conditions: hek293, 24 h, 100 µM; outline: as §1

SMILES | IC50 [2] | IC50 [4] | IC50 [7] | inhibition [8] | Stability [9] | Stability [10] | Stability [11] | Stability [12] | CC50 at 24 h [1] | Ratio CC50/IC50 [3] | Ratio IC50 [5] | Ratio CC50/IC50 [6]
CC(C)C[C@H](NC(=O)[C@@H](N)Cc1cccc(F)c1)B(O)O | 0.082 µM | 1.3 µM | 0.11 µM |  |  |  |  |  |  |  | 16 | 
CC(C)C[C@H](NC(=O)CNC(=O)c1cc(Cl)ccc1Cl)B1OC(=O)CC(CC(=O)O)(C(=O)O)O1 (stereo partly drawn) |  |  |  | 74.9% |  |  |  |  |  |  |  | 
CC(C)C[C@H](NC(=O)[C@H](Cc1ccccc1)NC(=O)[C@@H](N)CC(C)C)B(O)O |  |  |  |  | Unstable | Unstable |  |  |  |  |  | 
CC(C)C[C@H](NC(=O)[C@@H](N)C(C)(C)O)B(O)O | 0.09 µM | > 10 µM | 0.15 µM |  |  |  |  |  |  |  | > 110 | 
CC(C)C[C@H](NC(=O)[C@@H](N)C1CCCCC1)B(O)O | 0.24 µM | > 10 µM | 0.9 µM |  |  |  |  |  |  |  | > 40 | 
CC(C)C[C@H](NC(=O)[C@@H](N)Cc1c(F)c(F)c(F)c(F)c1F)B(O)O | 0.17 µM | 3.3 µM | 0.47 µM |  |  |  |  |  |  |  | 20 | 
CC(C)C[C@H](NC(=O)[C@@H](N)C(c1ccccc1)c1ccccc1)B(O)O | 0.11 µM | 1 µM | 0.35 µM |  |  |  |  |  |  |  | 9 | 
CC(C)C[C@H](NC(=O)[C@@H](N)CC(C(=O)O)C(=O)O)B(O)O | 0.6 µM | > 10 µM | 3 µM |  |  |  |  |  |  |  | > 20 | 
CC(C)C[C@H](NC(=O)[C@@H](N)C(C)(C)C)B(O)O | 0.1 µM | > 10 µM | 0.15 µM |  |  |  |  |  | 0.71 µM | 7 | > 110 | <0.07
CC(C)C[C@H](NC(=O)[C@@H](N)CO)B(O)O | 0.19 µM | > 10 µM | 1.1 µM |  |  |  |  |  | 1.7 µM | 8.9 | > 50 | <0.2
CC(C)C[C@H](NC(=O)CNC(=O)c1cnccn1)B(O)O | 0.11 µM | 1.8 µM | 0.18 µM |  |  |  |  |  |  |  | 16 | 
CC(C)C[C@H](NC(=O)[C@@H](N)Cc1ccc(F)c(F)c1)B(O)O | 0.081 µM | 2.1 µM | 0.15 µM |  |  |  |  |  |  |  | 26 | 
CC[C@H](N)C(=O)N[C@@H](CC(C)C)B(O)O | 0.11 µM | > 10 µM | 0.3 µM |  |  |  |  |  | 1.5 µM | 14 | > 90 | <0.2
CC(C)C[C@H](NC(=O)[C@@H](N)Cc1cnc[nH]1)B(O)O | 0.51 µM | > 1 µM | 5.2 µM |  |  |  |  |  |  |  | > 20 | 
CCC[C@H](N)C(=O)N[C@@H](CC(C)C)B(O)O | 0.11 µM | > 10 µM | 0.54 µM |  |  |  |  |  | 1.1 µM | 10 | > 90 | <0.1

Further compounds by falling IC50 [2], results first:

IC50 [2] | IC50 [4] | IC50 [7] | inhibition [8] | Stability [9] | Stability [10] | Stability [11] | Stability [12] | SMILES | CC50 at 24 h [1] | Ratio CC50/IC50 [3] | Ratio IC50 [5] | Ratio CC50/IC50 [6]
0.08 µM | > 10 µM | 0.45 µM |  |  |  |  |  | CC(C)C[C@H](NC(=O)[C@@H](N)[C@@H](C)O)B(O)O | 2.5 µM | 30 | > 120 | <0.3
0.076 µM | 3.1 µM | 0.14 µM |  |  |  |  |  | CC(C)C[C@H](NC(=O)[C@@H](N)Cc1ccccc1F)B(O)O |  |  | 41 | 
0.075 µM | > 10 µM | 0.3 µM |  |  |  |  |  | CCCC[C@H](N)C(=O)N[C@@H](CC(C)C)B(O)O | 0.95 µM | 13 | > 130 | <0.1
0.066 µM | > 10 µM | 0.17 µM |  |  |  |  |  | CC(C)C[C@H](NC(=O)[C@@H](N)CC(C)C)B(O)O |  |  | > 150 | 
0.063 µM | > 10 µM | 0.77 µM |  |  |  |  |  | CC(C)C[C@H](NC(=O)[C@@H](N)CC(N)=O)B(O)O |  |  | > 160 | 
0.06 µM | > 10 µM | 0.13 µM |  |  |  |  |  | CC(C)C[C@H](NC(=O)[C@@H](N)Cc1ccc(F)cc1)B(O)O | 0.079 µM | 1.3 | > 170 | <0.01
0.05 µM | 1.4 µM | 0.4 µM |  |  |  |  |  | CC(C)C[C@H](NC(=O)[C@@H](N)Cc1ccc(-c2ccccc2)cc1)B(O)O |  |  | 30 | 
0.05 µM | > 10 µM | 0.36 µM |  | Stable | Stable | Stable | Stable | CC(C)C[C@H](NC(=O)[C@H](C)N)B(O)O | 3.2 µM | 64 | > 200 | <0.3
0.043 µM | 0.79 µM | 0.1 µM |  |  |  |  |  | CC(C)C[C@H](NC(=O)[C@@H](N)Cc1cc(F)cc(F)c1)B(O)O | 0.047 µM | 1 | 18 | 0.06
0.042 µM | > 10 µM | 0.12 µM |  |  |  |  |  | CC(C)C[C@H](NC(=O)[C@@H](N)Cc1ccc(O)cc1)B(O)O | 0.16 µM | 4 | > 240 | <0.02
0.039 µM | > 10 µM | 2.2 µM |  |  |  |  |  | CNCC(=O)N[C@@H](CC(C)C)B(O)O | 0.16 µM | 4.1 | > 260 | <0.07
0.037 µM | > 10 µM | 0.14 µM |  | Stable | Stable | Stable | Stable | CC(C)C[C@H](NC(=O)[C@@H](N)Cc1ccccc1)B(O)O | 0.09 µM | 2.4 | > 270 | <0.01
0.036 µM | > 10 µM | 0.61 µM |  |  |  |  |  | CC(C)C[C@H](NC(=O)CN(C)C)B(O)O |  |  | > 280 | 
0.034 µM | 0.52 µM | 0.028 µM |  |  |  |  |  | CC(C)C[C@H](NC(=O)[C@@H](NC(=O)c1cnccn1)C(C)(C)O)B(O)O |  |  | 15 | 
0.033 µM | 0.45 µM | 0.22 µM |  |  |  |  |  | CC(C)C[C@H](NC(=O)[C@@H](N)Cc1ccc2ccccc2c1)B(O)O |  |  | 13 | 
0.029 µM | > 1 µM | 0.1 µM |  |  |  |  |  | CC(C)C[C@H](NC(=O)[C@@H](N)Cc1c[nH]c2ccccc12)B(O)O | 0.4 µM | 14 | > 30 | <0.4
0.026 µM | 0.15 µM | 0.12 µM |  |  |  |  |  | CC(C)C[C@H](NC(=O)[C@@H](N)Cc1cccc2ccccc12)B(O)O | 0.011 µM | 0.4 | 6 | 0.07
0.021 µM | > 10 µM | 0.43 µM |  | Stable | Stable | Stable | Stable | CC(C)C[C@H](NC(=O)CN)B(O)O | 0.67 µM | 30 | > 470 | <0.07
0.016 µM | 2.5 µM | 0.018 µM |  |  |  |  |  | CC(C)C[C@H](NC(=O)[C@H](CO)NC(=O)c1cnccn1)B(O)O | 0.21 µM | 13 | 150 | 0.08
0.012 µM | 0.79 µM | 0.025 µM |  |  |  |  |  | CC(C)C[C@H](NC(=O)[C@@H](NC(=O)c1cnccn1)[C@@H](C)O)B(O)O | 0.1 µM | 8 | 65 | 0.12
